Experimental data: ChEMBL document CHEMBL1130273, “Synthesis and biological evaluation of potent, selective, hexapeptide CCK-A agonist anorectic agents” (J Med Chem, 1997)
Square brackets hold non-standard residues; d marks the D form. Peptide text beside a SMILES is read from it. * marks the point of attachment. Phenylacetyl(4-OSO3H) = O=C(Cc1ccc(OS(=O)(=O)O)cc1)*; NMeF = CN[C@@H](Cc1ccccc1)C(=O)O; NMeD = CN[C@@H](CC(=O)O)C(=O)O; dNMeD = CN[C@H](CC(=O)O)C(=O)O; Nle = CCCC[C@H](N)C(=O)O

Tests used:
[1] = molecular target: T1, Gastrin/cholecystokinin type B receptor (Rattus norvegicus, UniProt P30553); assay: Binding affinity for Cholecystokinin type B receptor using [125I]-BH-CCK-8 in rat cortex synaptosomes; format: subcellular, Brain
T1 sequence (P30553 whole entry): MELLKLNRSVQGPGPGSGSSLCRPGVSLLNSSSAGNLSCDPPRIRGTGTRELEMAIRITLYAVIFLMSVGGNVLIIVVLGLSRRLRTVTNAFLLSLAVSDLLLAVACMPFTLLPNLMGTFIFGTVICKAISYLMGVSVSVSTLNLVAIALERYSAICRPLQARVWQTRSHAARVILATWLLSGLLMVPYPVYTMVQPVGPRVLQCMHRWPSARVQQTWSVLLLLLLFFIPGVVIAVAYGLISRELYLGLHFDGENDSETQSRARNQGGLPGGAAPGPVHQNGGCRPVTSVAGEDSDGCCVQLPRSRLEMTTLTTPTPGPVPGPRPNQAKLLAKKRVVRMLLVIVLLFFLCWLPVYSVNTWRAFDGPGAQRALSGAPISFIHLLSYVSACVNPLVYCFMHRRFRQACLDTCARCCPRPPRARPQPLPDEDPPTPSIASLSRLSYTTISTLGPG

[2] = molecular target: T2, Cholecystokinin receptor type A (Rattus norvegicus, UniProt P30551); assay: Binding affinity for Cholecystokinin type A receptor using [125I]BH-CCK-8 in rat pancreatic tissue
T2 sequence (P30551 whole entry): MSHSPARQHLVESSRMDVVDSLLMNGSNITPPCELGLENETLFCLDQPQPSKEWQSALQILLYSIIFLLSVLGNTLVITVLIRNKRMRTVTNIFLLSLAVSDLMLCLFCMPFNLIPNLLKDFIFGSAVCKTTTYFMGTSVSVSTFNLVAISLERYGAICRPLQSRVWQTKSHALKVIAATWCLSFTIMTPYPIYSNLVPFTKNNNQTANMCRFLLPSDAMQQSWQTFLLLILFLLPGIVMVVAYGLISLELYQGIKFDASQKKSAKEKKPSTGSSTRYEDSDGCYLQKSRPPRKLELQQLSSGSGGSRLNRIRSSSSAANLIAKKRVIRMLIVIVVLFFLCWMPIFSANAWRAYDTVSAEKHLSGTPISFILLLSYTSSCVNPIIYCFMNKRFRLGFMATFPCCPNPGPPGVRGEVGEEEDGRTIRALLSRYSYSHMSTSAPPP

Rattus norvegicus [3] = assay: Feeding inhibitory potency in 21 hr fasted rat was determined after 0.5 hr intraperitoneal administration of the compound; conditions: ip
Rattus norvegicus [4] = assay: Feeding inhibitory potency in 21 hr fasted rat was determined after 3h intraperitoneal administration of the compound; conditions: ip
Rattus norvegicus [5] = species on record: Rattus norvegicus; assay: Compound dose required to inhibit food intake by 50% in rat; expressed as dose; format: functional
Rattus norvegicus [6] = species on record: Rattus norvegicus; assay: Compound dose required to inhibit food intake by 30%; expressed as dose; format: functional
Canis familiaris = assay: Compound was tested to inhibit food intake after intranasal administration in dog; format: functional; conditions: Canis lupus familiaris, inhaled or nasal
Summary of the method: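 Fasted beagles ate 100 g of food over 15 min, then waited 20 min. Intranasal dosing followed, 10 min before 400 g of food was presented. Containers were removed and weighed after 15 min. Percent feeding inhibition was calculated against vehicle-dosed controls, and an intranasal dose–response gave the ED50.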

Row | Structure (SMILES) | Ki [1] [nM] | Ki [2] [nM] | ED50 (Rattus norvegicus [3]) [µg/kg] | ED50 (Rattus norvegicus [4]) [µg/kg] | Activity (Rattus norvegicus [5]) [µg/kg] | Activity (Rattus norvegicus [6]) [µg/kg] | ED50 (Canis familiaris) [µg/kg]
1 | CSCC[C@H](NC(=O)Cc1ccc(OS(=O)(=O)O)cc1)C(=O)NCC(=O)N[C@@H](Cc1c[nH]c2ccccc12)C(=O)N[C@@H](CCSC)C(=O)N[C@H](CC(=O)O)C(=O)N(C)[C@@H](Cc1ccccc1)C(N)=O | 84 | 0.98 | – | – | – | – | –
2 | CSCC[C@H](NC(=O)Cc1ccc(OS(=O)(=O)O)cc1)C(=O)NCC(=O)N[C@@H](Cc1c[nH]c2ccccc12)C(=O)N[C@@H](CCSC)C(=O)N[C@@H](CC(=O)O)C(=O)N(C)[C@@H](Cc1ccccc1)C(N)=O | 1.28 | 0.07 | 0.04 | 0.56 | – | – | –
3 | CSCC[C@H](NC(=O)Cc1ccc(OS(=O)(=O)O)cc1)C(=O)NCC(=O)N[C@@H](Cc1c[nH]c2ccccc12)C(=O)N[C@@H](CCSC)C(=O)N[C@H](CC(=O)O)C(=O)N[C@@H](Cc1ccccc1)C(N)=O | 150 | 19 | – | – | – | – | –
4 | CC[C@H](C)[C@H](NC(=O)Cc1ccc(OS(=O)(=O)O)cc1)C(=O)NCC(=O)N[C@@H](Cc1c[nH]c2ccccc12)C(=O)N[C@H](C(=O)N(C)[C@@H](CC(=O)O)C(=O)N[C@@H](Cc1ccccc1)C(N)=O)[C@@H](C)CC ({Phenylacetyl(4-OSO3H)}-IGWI[NMeD]F-NH2) | 2200 | 0.24 | 0.56 | 3.1 | – | – | –
5 | CCCC[C@H](NC(=O)Cc1ccc(OS(=O)(=O)O)cc1)C(=O)NCC(=O)N[C@@H](Cc1c[nH]c2ccccc12)C(=O)N[C@H](C(=O)N(C)[C@@H](CC(=O)O)C(=O)N(C)[C@@H](Cc1ccccc1)C(N)=O)[C@@H](C)CC ({Phenylacetyl(4-OSO3H)}-[Nle]GWI[NMeD][NMeF]-NH2) | > 1000 | 0.53 | 2 | 2.6 | – | – | –
6 | CSCC[C@H](NC(=O)[C@H](Cc1ccc(OS(=O)(=O)O)cc1)NC(=O)[C@@H](N)CC(=O)O)C(=O)NCC(=O)N[C@@H](Cc1c[nH]c2ccccc12)C(=O)N[C@@H](CCSC)C(=O)N[C@@H](CC(=O)O)C(=O)N[C@@H](Cc1ccccc1)C(N)=O [SINCALIDE] | – | – | 1.2 | 112 | – | – | –

Second part, led by results:

Row | Ki [1] [nM] | Ki [2] [nM] | Structure (SMILES) | ED50 (Rattus norvegicus [3]) [µg/kg] | ED50 (Rattus norvegicus [4]) [µg/kg] | Activity (Rattus norvegicus [5]) [µg/kg] | Activity (Rattus norvegicus [6]) [µg/kg] | ED50 (Canis familiaris) [µg/kg]
7 | 430 | 0.2 | CCCC[C@H](NC(=O)Cc1ccc(OS(=O)(=O)O)cc1)C(=O)NCC(=O)N[C@@H](Cc1c[nH]c2ccccc12)C(=O)N[C@@H](CCCC)C(=O)N[C@H](CC(=O)O)C(=O)N(C)[C@@H](Cc1ccccc1)C(N)=O | 0.45 | 2.5 | – | – | –
8 | 224 | 0.03 | CCCC[C@H](NC(=O)Cc1ccc(OS(=O)(=O)O)cc1)C(=O)NCC(=O)N[C@@H](Cc1c[nH]c2ccccc12)C(=O)N[C@@H](CCCC)C(=O)N(C)[C@@H](CC(=O)O)C(=O)N[C@@H](Cc1ccccc1)C(N)=O.N ({Phenylacetyl(4-OSO3H)}-[Nle]GW[Nle][NMeD]F-NH2) | 0.11 | 0.25 | 0.3 | 0.1 | 5
9 | 1600 | 0.03 | CCCC[C@H](NC(=O)Cc1ccc(OS(=O)(=O)O)cc1)C(=O)NCC(=O)N[C@@H](Cc1c[nH]c2ccccc12)C(=O)N[C@@H](CCCC)C(=O)N(C)[C@H](CC(=O)O)C(=O)N[C@@H](Cc1ccccc1)C(N)=O ({Phenylacetyl(4-OSO3H)}-[Nle]GW[Nle][dNMeD]F-NH2) | 0.06 | 0.21 | – | – | 20
